# According to ChEMBL document CHEMBL4261533, “Identification of potent cholecystokinin-B receptor antagonists: synthesis, molecular modeling and anti-cancer activity against pancreatic cancer cells” (Medchemcomm, 2017):
# Active and inactive are the calls of the source. No cut-off for these calls is given here.
# Assays:
# [1] = molecular target: T1, Gastrin/cholecystokinin type B receptor (Mus musculus) (UniProt P56481); test: Inhibition of CCK-B receptor in lumen perfused albino mouse stomach assessed as reduction in boc-pentagastrin-induced gastric acid secretion at 1 uM after 45 mins relative to control; type: functional
# T1 sequence (whole entry): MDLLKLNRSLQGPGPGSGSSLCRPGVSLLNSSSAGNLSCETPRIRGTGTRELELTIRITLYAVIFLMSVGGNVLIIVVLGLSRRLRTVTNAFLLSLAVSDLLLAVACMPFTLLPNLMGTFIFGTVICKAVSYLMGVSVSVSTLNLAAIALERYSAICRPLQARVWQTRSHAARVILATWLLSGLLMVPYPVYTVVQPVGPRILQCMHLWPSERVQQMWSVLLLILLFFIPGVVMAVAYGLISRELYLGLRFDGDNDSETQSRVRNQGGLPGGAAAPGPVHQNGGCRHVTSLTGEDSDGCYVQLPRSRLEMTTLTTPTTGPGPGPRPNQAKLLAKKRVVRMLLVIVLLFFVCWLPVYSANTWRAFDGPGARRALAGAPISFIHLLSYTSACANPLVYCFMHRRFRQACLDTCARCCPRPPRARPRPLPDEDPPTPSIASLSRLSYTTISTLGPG
# In short: (§1)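 Whole stomach excised from albino mice (25–30 g), lumen-perfused in an organ bath. Effluent pH monitored continuously with a pH probe. Acid output driven by sub-maximal Boc-pentagastrin (10 nM), measured before and 45 min after incubation with test compound. Percentage inhibition calculated.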
# [2] = molecular target: T2, Gastrin/cholecystokinin type B receptor (Rattus norvegicus, UniProt P30553); test: Displacement of [125I]-BH-CCK-8 from CCK-B receptor in rat cerebral cortex plasma membrane after 1 hr by liquid scintillation counting method; type: cell membranes
# T2 sequence (P30553 whole entry): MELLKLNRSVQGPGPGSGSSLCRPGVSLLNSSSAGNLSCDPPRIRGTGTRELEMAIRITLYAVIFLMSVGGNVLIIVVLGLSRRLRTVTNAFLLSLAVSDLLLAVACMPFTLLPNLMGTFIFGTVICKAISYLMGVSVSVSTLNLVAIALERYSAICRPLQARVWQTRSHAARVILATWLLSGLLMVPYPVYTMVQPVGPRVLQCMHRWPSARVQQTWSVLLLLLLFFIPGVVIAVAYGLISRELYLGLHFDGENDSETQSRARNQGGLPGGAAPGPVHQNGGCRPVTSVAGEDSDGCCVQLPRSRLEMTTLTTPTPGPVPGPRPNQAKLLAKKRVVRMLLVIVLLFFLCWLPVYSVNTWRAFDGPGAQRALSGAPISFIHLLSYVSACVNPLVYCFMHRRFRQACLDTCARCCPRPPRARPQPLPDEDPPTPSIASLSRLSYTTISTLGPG
# In short: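 Rat cerebral cortex plasma membrane (100 μg per tube), receptor solubilized in detergent. Non-specific binding defined with 1 μM unlabeled CCK-8s. Bound and free ligand separated on filter mats, counted by liquid scintillation. IC50 by non-linear least-squares fitting.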
# MIA PaCa-2 [3] = test: Cytotoxicity against human MIAPaCa2 cells assessed as reduction in cell viability after 24 hrs by MTT assay; type: functional, cell-based; conditions: MIA PaCa-2, 24 h
# In short: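 MiaPaca-2 cells seeded at 1000/well, incubated 24 h at 37 °C, 5% CO2, then exposed to varying compound concentrations in 200 μL standard growth medium for 24 h. MTT (5 mg/mL stock in PBS) added for 4 h at 37 °C. Formazan dissolved in DMSO, absorbance read at 540 nm. IC50 taken from dose–response graphs.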
# [4] = molecular target: T1, Gastrin/cholecystokinin type B receptor (Mus musculus); test: Inhibition of CCK-B receptor in lumen perfused albino mouse stomach assessed as reduction in boc-pentagastrin-induced gastric acid secretion after 45 mins relative to control; type: functional; in short: as §1
# [5] = molecular target: T1, Gastrin/cholecystokinin type B receptor (Mus musculus); test: Inhibition of CCK-B receptor in lumen perfused albino mouse stomach assessed as reduction in boc-pentagastrin-induced gastric acid secretion at 100 nM after 45 mins relative to control; type: functional; in short: as §1
# MIA PaCa-2 [6] = test: Inhibition of boc-pentagastrin-induced cell proliferation in human MIAPaCa2 cells at 1 to 10 uM up to 120 hrs by MTT assay; type: functional, cell-based
# In short: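 MiaPaca-2 cells seeded at 4000/well in 10% FCS-DMEM, then made quiescent for 24 h in incomplete medium. Boc-pentagastrin and/or antagonist (1 or 10 μM) added in incomplete medium; medium with the same concentrations replaced daily. MTT read after 48–120 h, absorbance at 540 nm. DMSO control at each time point set as 100%.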
# MIA PaCa-2 [7] = test: Cytotoxicity against human MIAPaCa2 cells assessed as reduction in cell viability at 1 to 10 uM after 72 hrs by MTT assay; type: functional, cell-based
# [8] = molecular target: T1, Gastrin/cholecystokinin type B receptor (Mus musculus); test: Inhibition of CCK-B receptor in lumen perfused albino mouse stomach assessed as reduction in boc-pentagastrin-induced gastric acid secretion at 300 nM after 45 mins relative to control; type: functional; in short: as §1
# [9] = molecular target: T3, Gastrin/cholecystokinin type B receptor (Homo sapiens, UniProt P32239); test: Displacement of [125I]-gastrin17 from CCK-B receptor (unknown origin)
# T3 sequence (P32239 whole entry): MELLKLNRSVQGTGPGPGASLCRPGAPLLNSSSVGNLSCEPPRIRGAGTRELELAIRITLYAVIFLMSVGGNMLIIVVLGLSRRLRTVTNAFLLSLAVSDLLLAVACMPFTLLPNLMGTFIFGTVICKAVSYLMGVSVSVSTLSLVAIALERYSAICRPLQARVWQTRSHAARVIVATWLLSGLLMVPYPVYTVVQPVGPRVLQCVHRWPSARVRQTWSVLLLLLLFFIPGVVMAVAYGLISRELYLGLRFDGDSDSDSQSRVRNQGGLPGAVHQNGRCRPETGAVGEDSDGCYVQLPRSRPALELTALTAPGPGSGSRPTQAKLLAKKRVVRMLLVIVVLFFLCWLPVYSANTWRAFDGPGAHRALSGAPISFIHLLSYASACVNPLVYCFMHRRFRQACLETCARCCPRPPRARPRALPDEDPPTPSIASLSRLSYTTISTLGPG
inhibition [1] [%],IC50 [2] [µM],inhibition [4],inhibition [5] [%],inhibition [8] [%],Compound,IC50 (MIA PaCa-2 [3]) [µM],inhibition (MIA PaCa-2 [6]),Activity (MIA PaCa-2 [7]),IC50 [9] [µM]
48,0.975,Dose-dependent effect,,,O=C(O)c1cccc(NC(=S)NNc2nc3ccccc3c(=O)n2-c2ccccc2)c1,180,,,
,0.002,Dose-dependent effect,39,,CCOc1ccc(-n2c(NNC(=S)Nc3ccc(Br)cc3)nc3ccccc3c2=O)cc1,10,Active,Active,
,,Dose-dependent effect,58,,O=C1Nc2ccccc2/C1=N/Nc1nc2ccccc2c(=O)n1-c1ccc(Cl)cc1,100,,,
,0.0174,Dose-dependent effect,48,,CCOc1ccc(-n2c(N/N=C3\C(=O)Nc4ccccc43)nc3ccccc3c2=O)cc1,80,,,
,0.0002,Dose-dependent effect,39,,O=C(O)c1cccc(NC(=S)NNc2nc3ccccc3c(=O)n2-c2ccc(Br)cc2)c1,200,,,
,0.384,Dose-dependent effect,58,,O=C1Nc2ccccc2/C1=N/Nc1nc2ccccc2c(=O)n1-c1cccc(Cl)c1,92,,,
,0.00971,Dose-dependent effect,53,,CCOc1ccc(NC(=S)NNc2nc3ccccc3c(=O)n2-c2ccc(Cl)cc2)cc1,80,,,
,0.0195,Dose-dependent effect,62,,O=C1Nc2ccccc2/C1=N/Nc1nc2ccccc2c(=O)n1-c1cccc(Br)c1,200,,,
,0.0115,Dose-dependent effect,58,,CCOc1ccc(-n2c(NNC(=S)Nc3ccc(Cl)cc3)nc3ccccc3c2=O)cc1,250,,,
,,,,,Cc1cccc(NC(=O)NC2N=C(c3ccccc3)c3ccccc3N(C)C2=O)c1 (stereo not drawn),0.0018,,,
,0.0565,Dose-dependent effect,,67,Cc1ccc(-n2c(N/N=C3\C(=O)Nc4ccccc43)nc3ccccc3c2=O)cc1,10,Active,Active,
,,,,,CNc1cccc(NC(=O)NC2N=C(c3ccccn3)c3ccccc3N(CC(=O)C(C)(C)C)C2=O)c1 (stereo not drawn),,,,0.0001
,0.00864,Dose-dependent effect,62,,O=C(O)c1cccc(NC(=S)NNc2nc3ccccc3c(=O)n2-c2cccc(Br)c2)c1,150,,,
,0.00066,Dose-dependent effect,58,,CCOc1ccc(-n2c(NNC(=S)Nc3cccc(C(=O)O)c3)nc3ccccc3c2=O)cc1,280,,,
